An excerpt weighted towards active compounds, which were near 1% of everything screened.
LYPLA1 inh = counter-screen for PME1 inhibitors: inhibitors of human LYPLA1. O75608. recombinant LYPLA1, FP-Rh probe fluorescence polarization. inhibition, % at 5.9 µM. 320,000 compounds, 0.16% hits. AID 2174;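 active = inhibition above the mean of all tested compounds plus 3 SD, set per campaign, cut at about 14% in these data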;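 also: inhibitors block serine hydrolase probe labeling of LYPLA1 so polarization falls; 0% = enzyme with DMSO and 100% = wells lacking LYPLA1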
proCasp7 act = activates human procaspase-7, counter-screen for procaspase-3 activators. activation, % at 8.5 µM. 330,000 compounds, 0.093% hits. recombinant procaspase-7, Ac-DEVD-pNA absorbance 405 nm; D23A/D198A/D206A triple mutant, cannot self-cleave; scale: DMSO 0, 5 µM enzyme 100;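 active = percent activation above the screen-wide mean plus 3 SD, cut at about 25% in these data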
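signal = Epi-absorbance of released pNA at 405 nm, two timepoints | assay system = Uncleavable procaspase-7 mutant enzyme | reagent = Ac-DEVD-pNA substrate, 400 µM as added | times = 1 h enzyme–compound preincubation and 2 h substrate reaction, both 25 °C | benchmarks = low DMSO alone, high DMSO plus 5 µM PC-7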
procasp3 activ = procaspase-3 (human) activation; P42574; recombinant procaspase-3 D3A, Ac-DEVD-pNA absorbance 405 nm; activation, % at 8.5 µM; 330,000 compounds, 0.11% hits;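 active = activation above the mean of all tested compounds plus 3 SD, cut at about 21% in these data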;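 also: 0% = DMSO alone and 100% = DMSO wells spiked with extra 5 µM PC-3 D3A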
Target sequence (P42574 whole entry D9A/D28A/D175A): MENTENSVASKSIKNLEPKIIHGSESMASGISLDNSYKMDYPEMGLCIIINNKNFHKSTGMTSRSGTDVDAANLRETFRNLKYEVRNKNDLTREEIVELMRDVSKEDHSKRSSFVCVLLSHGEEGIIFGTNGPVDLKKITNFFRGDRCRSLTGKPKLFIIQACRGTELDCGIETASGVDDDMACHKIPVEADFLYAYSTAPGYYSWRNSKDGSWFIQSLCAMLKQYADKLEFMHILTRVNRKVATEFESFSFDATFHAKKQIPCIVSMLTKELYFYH
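Assay system: Autoprocessing-dead procaspase-3 D3A mutant enzyme; also added: Ac-DEVD-pNA; doses: one concentration, 8.5 µM nominal, 0.8% DMSO; times: 1 h compound preincubation, 2 h substrate hydrolysis at 25 °C; technique: 405 nm absorbance of p-nitroaniline, reads at 0 and 120 min; measure: % activation between DMSO and enzyme-spiked controls; repeats: single replicate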
PREPL inhibitor = inhibitors of human prolyl oligopeptidase-like enzyme PREPL; inhibition, % at 5.96 µM; recombinant PREPL, fluorescence polarization activity-based probe; AID 2751; 320,000 compounds, 0.68% hits; Q4J6C6;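 also: 0% = enzyme with DMSO and 100% = wells lacking enzyme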
LYPLA2 counter = LYPLA2 (human) inhibition in PME1 counter-screen. recombinant LYPLA2, FP-Rh probe fluorescence polarization. inhibition, % at 5.9 µM. O95372. AID 2177. 320,000 compounds, 0.38% hits;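 active = inhibition above the screen-wide mean plus 3 SD, limit set per campaign, cut at about 26% in these data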;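 also: 0% = LYPLA2 with DMSO and 100% = wells lacking LYPLA2 enzyme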
Target sequence (O95372 whole entry, looked up): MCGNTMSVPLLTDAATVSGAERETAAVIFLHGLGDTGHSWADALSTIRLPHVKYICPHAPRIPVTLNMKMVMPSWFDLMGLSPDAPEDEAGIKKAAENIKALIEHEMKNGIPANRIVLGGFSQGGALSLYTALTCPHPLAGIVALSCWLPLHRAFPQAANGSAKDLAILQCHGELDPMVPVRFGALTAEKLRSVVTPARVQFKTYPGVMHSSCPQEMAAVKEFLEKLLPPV
PREPL confirm = confirmation of human PREPL enzyme inhibitors. shares compounds with PREPL inhibitor. recombinant PREPL, fluorescence polarization activity probe. inhibition, % at 5.96 µM. 2,000 compounds, 67% hits. AID 2803;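 also: 0% = protein with DMSO and 100% = wells lacking protein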
procasp7 triplic = counter-screen for procaspase-3 activators: activators of human procaspase-7 | activation, % at 8.5 µM | recombinant procaspase-7, Ac-DEVD-pNA absorbance; asp23/198/206-to-Ala mutant, cannot self-cleave | shares compounds with procasp3 activ | 210 tested, under 10 active;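 active = mean activation above a set limit taken from an earlier procaspase-7 screen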;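 also: 0% = DMSO wells and 100% = DMSO plus 5 µM procaspase-7 enzyme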
proCasp3 confirm = procaspase-3 (human) activation, confirmed; shares compounds with procasp3 activ; recombinant PC-3 D3A, Ac-DEVD-pNA absorbance 405 nm; 100% is higher-enzyme control; activation, % at 8.5 µM; 210 compounds, 10% hits; AID 488954;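 active = mean activation above a set limit carried over from the earlier primary screen, cut at about 22% in these data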
The depositor's hits bear a star; x = no result shown. Rule as the data show it, unless noted: active = inhibition above about 43%; inactive = the rest.

SMILES	LYPLA1 inh	proCasp7 act	procasp3 activ	PREPL inhibitor	LYPLA2 counter	PREPL confirm	others
COCCn1c(=NC(=O)c2cc(-c3cccs3)nc3ccccc23)sc2cc(S(N)(=O)=O)ccc21	-49	9	44*	-21	-90	x	procasp7 triplic=0;proCasp3 confirm=-3
CCc1cc(=O)[nH]c(-n2[nH]c(-c3ccccc3)cc2=O)n1	-1	-5	-1	57*	1	2
O=C(CN1C(=O)C2CC=CCC2C1=O)N1CCN(c2ccc([N+](=O)[O-])cc2)CC1 (stereo not given)	-3	0	-5	48*	13	32
C=CCn1c(=NC(=O)c2cc(-c3cccs3)nc3ccccc23)sc2cc(S(N)(=O)=O)ccc21	-38	14	78*	-15	-73	x	procasp7 triplic=15;proCasp3 confirm=20
CCCCn1c(N)c(N(CC)C(=O)c2cccc(S(=O)(=O)N3CCN(C)CC3)c2)c(=O)[nH]c1=O	4	6	24*	10	0	x	procasp7 triplic=4;proCasp3 confirm=7
O=C(NCCC1=CCCCC1)C1CCN(S(=O)(=O)c2cccc(C(F)(F)F)c2)CC1	-1	4	0	5	3	x
Cn1c(SCc2ccccc2F)nc2ccccc2c1=O	0	6	22*	0	0	x	procasp7 triplic=1;proCasp3 confirm=3
COc1cc(/C=C2\SC(=S)N(CC(=O)O)C2=O)ccc1OS(=O)(=O)c1ccc(C)cc1	2	-22	-3	11	0	x
NS(=O)(=O)c1ccc(CCNC(=O)CCCCCNc2nc(=S)[nH]c3ccccc23)cc1	-6	-22	-16	0	-10	x
COc1cc(O)c(C(CCN2CCCCC2)c2cc(OC)c(OC)c(OC)c2)c(OC)c1 (stereo not given)	3	11	6	26	2	x
NC(=O)[C@H]1CC2(CC(c3cccc(NC(=O)COc4ccc(Cl)cc4)c3)=NO2)CN1C(=O)Cc1ccc([N+](=O)[O-])cc1 (stereo not given in full)	-13	0	2	49*	-18	50*
C#CCOCCOCCOCCNc1nc(N2CCN(C(=O)[C@H](CCCCN)n3cc([C@@H](N)CO)nn3)CC2)nc(N2CCN(C(=O)[C@H](Cc3cc4ccccc4[nH]3)n3cc([C@@H](N)Cc4ccc(O)cc4)nn3)CC2)n1	-4	-6	5	55*	2	50*
COc1ccc(C(=O)NNC(=O)c2ccccc2[N+](=O)[O-])cc1Br	-1	7	3	12	1	x
Cc1n[nH]c(=O)nc1N1CCN(c2ccccc2)CC1	0	9	6	6	-1	x
Cc1ccc(C)c(S(=O)(=O)N2CCN(C(=O)CCCc3c[nH]c4ccccc34)CC2)c1	-2	-5	-11	47*	0	35
Cc1ccc(S(=O)(=O)NCC(=O)OCC(=O)N(CCC#N)c2ccccc2)cc1	x	11	2	47*	x	38
O=C1OC[C@@H]2CCCN2C(=O)[C@@H](CC(=O)N(CCO)Cc2ccccc2)C/C=C\C[C@@H]1Cc1ccc(F)cc1	x	1	-5	27	x	x
O=C(O)CCN1C(=O)c2ccc(Oc3ccc4c(c3)C(=O)N(CCC(=O)O)C4=O)cc2C1=O	2	1	1	-5	7	x
COc1ccc(-c2ccc(C#N)c(SCC(=O)OCc3ccccc3)n2)cc1OC	-3	10	34*	58*	-11	16	procasp7 triplic=4;proCasp3 confirm=6
C[C@@H]1CN([C@@H](C)CO)C(=O)Cc2cc(NC(=O)Nc3ccc4c(c3)OCO4)ccc2O[C@@H]1CN(C)C(=O)NC1CCCCC1	x	-6	2	54*	x	46*
COc1cccc(NC(=O)CN2C(=O)CSc3ccc(S(=O)(=O)N4CCC(C)CC4)cc32)c1	-3	-4	-2	7	25	x
CC(C)(C)c1ccc(-c2c(C#N)c(N)nc3c2CCCC3)s1	-1	-2	-7	-2	-2	x
CC1=NN(c2ccccc2)C(=O)/C1=C\c1c(C)[nH]n(-c2ccccc2)c1=O	-2	6	-19	11	1	x
CN(Cc1ccco1)c1ncnc2ccc(-c3ccccc3Cl)cc12	-4	-2	-4	45*	-4	20
O=C(COC(=O)c1ccccc1Br)NCCc1ccc(F)cc1	0	0	-4	-22	4	x
SMILES	LYPLA1 inh	proCasp7 act	procasp3 activ	PREPL inhibitor	LYPLA2 counter	PREPL confirm	others
C#CCn1cc(/C=N/Nc2nc3ccccc3[nH]2)c2ccccc21	4	-5	9	55*	6	63*
Cc1c(CN2CCN(CC(C)C)C(CCO)C2)[nH]c2ccc(Cl)cc12 (stereo not given)	-2	6	-6	46*	-2	44*
CCN(CC)CCNC(=O)Cc1nn(CC)c(=O)c2ccccc12	0	12	6	-4	-2	x
O=[N+]([O-])c1cccnc1Oc1ccc(F)cc1	5	-1	4	5	3	x
Cc1ccc2cc(S(=O)(=O)NCCCN3CCOCC3)ccc2c1	-1	-5	-5	0	-6	x
CCN(CC)C1=CC2=CC(=C(C#N)C#N)CCC2CC1 (stereo not given)	7	-22	-15	18	2	x
CC(C)(C)[C@@H]1COC(=O)[C@H](Cc2ccc(F)cc2)CC/C=C\C[C@@H](CC(=O)N(CCO)Cc2ccccc2)C(=O)N1	x	1	9	47*	x	51*
N#Cc1c(NC(=O)CSc2nc(N)cc(=O)[nH]2)sc2c1CCCCCC2	6	2	-2	-19	20	x
O=C(COc1ccc2ccc(=O)oc2c1)NC(Cc1ccc(Cl)cc1)C(=O)O (stereo not given)	-1	-7	3	15	5	x
COc1cc(/C=N\Nc2nc3ccccc3[nH]2)cc(OC)c1OC	6	-14	8	43*	-3	22
C/C(NCC(C)(C)CN(C)C)=C(/C#N)C(=O)NCc1ccccc1	0	5	-3	6	-6	x
CC(C)CNC(=O)COC(=O)c1cc(S(=O)(=O)N(C)C)ccc1N1CCCC1	3	3	-2	0	14	x
CSc1ccc(CNC(=O)Cc2ccc(NC(=O)C3=C(C)OCCS3)cc2)cc1	-3	-3	0	-3	-1	x
COC(=O)CSc1nnc(-c2ccc(S(=O)(=O)NCc3cccs3)cc2)o1	-1	15	4	-2	-1	x
COc1ccc2cc(S(=O)(=O)NCCCN3CCOCC3)ccc2c1	-1	-4	22*	18	8	x	procasp7 triplic=2;proCasp3 confirm=6

High-throughput results (PubChem BioAssay)
